# Reference: ChEMBL document CHEMBL4513216, “Probing the Open Global Health Chemical Diversity Library for Multistage-Active Starting Points for Next-Generation Antimalarials” (ACS Infect Dis, 2020)
# Assay: Toxicity liver stage against HepG2, at 10uM
# Assay type: cell-based
# Parameters: test concentration 10 uM, cell line HepG2-A16-CD81EGFP
# Conditions: human, HepG2-A16-CD81EGFP cells; read-out: INHIBITION
# Outline: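 Uninfected HepG2-A16-CD81EGFP cells, 3 × 10^3 per well, 1536-well, plated on prespotted compound at 10 μM final, parasite-free screening media added to match infected plates; puromycin 10 μM positive, DMSO 0.5% negative; run in parallel with 48 h PbLuc assay at 37 °C, 5% CO2; viability by CellTiter-Glo luminescence, normalized to controls.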
row,Structure (SMILES),cytotoxicity at 10 µM [%]
1,CN(C(=O)c1cccc(C#N)c1)c1nnc(C2CCOC2)s1 (stereo not given),5.96
2,Cn1c2ccc(F)cc2c2ncn(CCCN(CCO)CCO)c(=O)c21,11.2
3,CS(=O)(=O)N1C[C@@H]2OCC(=O)N(CC3CC3)[C@@H]2C1,-13.8
4,CC(=O)N1N=C(c2ccccc2)OC1C(=O)N(C)Cc1ccccc1 (stereo not given),2.37
5,COCC(O)CN1CCC(=O)N(Cc2ccco2)Cc2ccccc21 (stereo not given),-5.62
6,CN1CC(C)(C)CN(C(=O)CCc2ccccc2)CC1=O,-0.191
7,COCCN(Cc1cc(O)nc2ccccc12)C(=O)NC(C)C,7.66
8,CCN1CC2(CC1=O)CN(C(=O)NC)CCN(S(C)(=O)=O)C2 (stereo not given),-6.29
9,Cc1nc(C)c2c(n1)CCN(C(=O)CN(C)C)CC2,-4.51
10,COCC(=O)N1CCC2(COCc3cnc(NCc4ccco4)nc32)C1 (stereo not given),-1.75
11,Cc1ccc(N2CC[C@H]3OCC[C@@]3(C(=O)N(C)C)C2)nn1,1.11
12,CNC(=O)C1CCN(c2nc3nc[nH]c(=O)c3s2)CC1,-13.5
13,COc1ccc(C2SCC(=O)N2c2ncc(C)s2)cc1 (stereo not given),8.45
14,CC(C)CN1C(=O)c2ccc(C(=O)NCCc3c[nH]cn3)cc2C1=O,9.66
15,CN(C)C(=O)COC[C@]12COC[C@H]1CN(Cc1ccoc1)C2,-1.56
16,CCCNCc1ncc(C)c(OC)c1C,0.105
17,Cn1ncc2c1CCCN(C(=O)C1CC1)C2,-8.27
18,CNC(=O)C1(CCCc2cnccn2)CCN1Cc1ccc(C)cc1 (stereo not given),0.615
19,Cc1nc(C)n(CCC(=O)N2CCc3ncc(Cl)cc3C2)n1,2.67
20,CS(=O)(=O)c1cn[nH]c1C1CCCN1C(=O)c1cccnc1 (stereo not given),-14.6
21,Cc1noc(C2(C)CCCN(C(=O)c3cnn(C)c3)C2)n1 (stereo not given),-17.3
22,CN(C)c1cc(C2CCCN2Cc2ccccc2OCC(=O)O)ccn1 (stereo not given),-3.8

row,Structure (SMILES),cytotoxicity at 10 µM [%]
1,NCc1cnn(-c2ccccc2C(=O)NCCc2ccccn2)c1,-19.5
2,O=c1ccn([C@H]2CCN(Cc3ncc[nH]3)CC[C@@H]2O)c(=O)[nH]1,13
3,COCC(=O)N1CCCC(c2noc3nc(C)cc(C(F)(F)F)c23)C1 (stereo not given),-2.25
4,CN(C)C(=O)CN1CCC(c2cccc(Cc3ccc(F)cc3)n2)CC1,-22.3
5,O=C(c1ccccn1)N1CCCC(c2cc(C(F)F)n3ncnc3n2)C1 (stereo not given),-1.74
6,Cn1cc(C2CCCN2C(=O)c2cnc(-c3ncccn3)s2)cn1 (stereo not given),18.8
7,CNC(=O)c1cccc(CNC2CCSc3c(Cl)cccc32)c1 (stereo not given),12.8
8,CCCn1ccnc1-c1cccc(NC(=O)[C@H]2CCC(=O)N2)c1,-4.97
9,N#CCCN(Cc1ccco1)C(=O)COC1CCCCC1,6.35
10,COCCn1c(C(=O)NCc2n[nH]c(C)n2)cc2ccccc21,-3.83
11,O=S(=O)(NCCc1ccccc1C(F)(F)F)N1CCOCC1,9.08
12,CC(C)C1CCC(N2CCN(CCCS(C)(=O)=O)CC2)CC1 (stereo not given),0.803
13,O=C(CN1CCc2cncnc2C1)NC(c1ccccc1)C1CC1 (stereo not given),-9.1
14,Cc1cc(C2CCCN(C(=O)COc3cc(F)ccc3F)C2)n[nH]1 (stereo not given),-1.3
15,Cn1c(C2CCCN2C(=O)CN2CCCC2=O)nc2ccccc21 (stereo not given),-3.47
16,Cc1cnc(CN2CCN(C(C)c3nc(C4CC4)no3)CC2)cn1 (stereo not given),1.32
17,O=C(Cn1ccc(=O)c2ccccc21)Nc1cnccc1O,-4.08
18,Cc1cnn(CC2CCCN2CC(=O)N(C)Cc2ccco2)c1 (stereo not given),10.8
19,CN(Cc1nc2ccccc2s1)C1CCCN(c2cccnn2)C1 (stereo not given),5.15
20,CCn1cc(C(=O)Nc2ccc(C)cc2C(=O)NC)cn1,5.81
21,COCC(C)(C)NS(=O)(=O)C1CS(=O)(=O)c2ccccc21 (stereo not given),4.22
22,CC(C)(C)n1ncc2c(=O)[nH]c(NC3CC=CC3)nc21,1.68

row,Structure (SMILES),cytotoxicity at 10 µM [%]
1,CN(c1cccc(C#N)c1)S(=O)(=O)c1cc(C(=O)O)ccc1Cl,-5.94
2,NC(=O)CNC1(c2ccc(Cl)cc2)CCCC1,13
3,CC(C)OCCN1CCc2cncnc2C1,-7.52
4,Cc1ccc(-n2c(C)nnc2SCC(O)COCc2ccco2)cc1 (stereo not given),-11.6
5,CC(C)C(CNCc1cccc2c1OCO2)N1CCOCC1 (stereo not given),-49.1
6,COC(=O)CC(C)(C)CC(=O)N1CCC(C(F)(F)F)CC1,14.9
7,CCc1c(C)nc2ccccc2c1N1CCC(O)CC1,0.395
8,O=c1[nH]c(N2CCN(C3CC3)CC2)nc2c1cnn2-c1ccccc1,10.8
9,COC(=O)CCCNC(=O)COc1ccccc1C(F)(F)F,-0.969
10,Cc1cccc(C(=O)NC2CCN(c3cnn(C)c3)C2=O)n1 (stereo not given),3.48
11,O=C(C1CCC1)N1CCc2onc(Cn3cccn3)c2C1,-1.13
12,CCOCC1CC2(CCN(C(=O)c3ccccc3F)CC2)CO1 (stereo not given),2.26
13,CC[C@H](C)Nc1ncc(-c2ccn(C3CCN(C(C)=O)CC3)n2)cn1,-9.22
14,CC[C@@H](C)[C@@H](N)C(=O)Nc1cccc(-c2cnc(NCCO)nc2)c1,-3.08
15,CCNc1nc2c(s1)C(=O)CN(C(=O)NCCc1ccccc1)C2,3.3
16,c1cc(CN(CCCn2ccnc2)Cc2ccoc2)ccn1,-11.1
17,O=C(NCCN1CCCC(CO)C1)c1ccc2sccc2c1 (stereo not given),-5.35
18,CCN(C)Cc1nc(-c2ccccc2NS(C)(=O)=O)oc1C,3.63
19,COc1cccc2c1OCC(C(=O)NCCn1nc(C)c(Cl)c1C)C2 (stereo not given),-5.89
20,O=C(O)C1(Cc2ccc(F)cc2)CCCN(Cc2ccncc2)C1 (stereo not given),-0.566
21,CCn1nc(C)c(NC(=O)CN2CC[C@@H](F)C2)c1C,-1.2
22,NCC1Cc2cc(Cl)cc(-c3cncc(C(=O)N4CCCCC4)n3)c2O1 (stereo not given),-53

row,Structure (SMILES),cytotoxicity at 10 µM [%]
1,COc1ccc(-n2c(SC)nc(O)c(Cc3ccccc3)c2=O)cc1,-7.52
2,CC(=O)NCc1nnc2n1CCN(c1ncnc3c(C)csc13)CC2,4.71
3,Cc1nc(CCNc2nc(N(C)C)nc3c2CCCC3)cc(=O)[nH]1,6.86
4,CN(C)C(Cn1ccnc1-c1ccccc1C(=O)O)c1ccccc1Cl (stereo not given),-0.966
5,O=C(O)C1(Oc2ccc(Cl)cc2)CCN(C2CCOCC2)CC1,3.05
6,COc1ccccc1-c1noc(CCC(=O)NC(C)Cn2cccn2)n1 (stereo not given),5.67
7,Cc1cccn2c(CNC(C)CO)cnc12 (stereo not given),-2.78
8,CC(=O)Nc1ccc(C(=O)N(C)C(C)Cc2cc(C)ccn2)cn1 (stereo not given),1.32
9,Cc1nc[nH]c1CN1CCN(C(=O)CCC(F)(F)F)[C@H]2CS(=O)(=O)C[C@H]21,-12.3
10,Cc1c(Br)cc2c(c1C)OCC(N(C)C)C2=O (stereo not given),-13.1
11,Cc1cn(Cc2ccccc2)nc1N,-4.66
12,O=C(Cn1ccnc1)N1C[C@@H]2CC[C@H](Oc3ccccc3)[C@@H]2C1,-3.71
13,O=S(=O)(c1ccccc1)N1CCCCC1c1cc[nH]n1 (stereo not given),7.65
14,COCC(=O)NC(C)Cc1cccc(Cl)c1 (stereo not given),-8.72
15,CN1CCCC1CNC(=O)CCCOc1ccc(Cl)cc1 (stereo not given),-9.33
16,Cn1cnnc1C1CCCN(C(=O)CCc2ccc3c(c2)OCO3)C1 (stereo not given),0.415
17,COc1ccc(-c2nc(CN3CCCC3Cn3cccn3)no2)cc1 (stereo not given),-1.89
18,COc1cc(CCC(=O)NC2CC2)ccc1OCC(F)(F)F,-8.35
19,CCN(CC1CCOC1)C(=O)c1ccccc1NS(=O)(=O)CC (stereo not given),-7.4
20,CC(=O)N1CCCN(C(=O)c2cnc3n[nH]c(C)c3c2)CC1,-5.85
21,Cc1ccc(NC2CCN(C(=O)CCc3ccco3)CC2)nn1,-2.97
22,Cn1ccnc1CN1CCN(Cc2noc(-c3ccccc3)n2)CC1,1.08

row,Structure (SMILES),cytotoxicity at 10 µM [%]
1,Cc1cnn(CCC(=O)N2CCCN(c3cccnn3)CC2)c1,1.47
2,Cc1ccccc1CC(=O)N1CCN(C2CCOC2=O)CC1 (stereo not given),-8.38
3,CCc1nccn1C1CCCN(C(=O)c2cnn3ccc(C)nc23)C1 (stereo not given),-9.68
4,Cc1cnn(CC2CCCN2C(=O)c2cc3c(F)cccc3[nH]2)c1 (stereo not given),-12.7
5,Cc1ccc(-c2cc(CN3CCOC(Cn4cncn4)C3)on2)cc1 (stereo not given),-8.65
6,Cc1nc(CN2CCN(C(=O)c3cc(C4CC4)on3)CC2)cs1,2.21
7,c1ccc2oc(CCCN3CCOC(Cn4cccn4)C3)nc2c1 (stereo not given),0.987
8,Cc1noc(C)c1-c1cccc(C2CN(CC(=O)N(C)C)CCO2)n1 (stereo not given),0.025
9,Cc1ccc(CN(CCCn2ccnc2)Cc2cnn(C)c2)s1,-18
10,c1cncc(OC[C@]23COC[C@H]2CN(C2CCOCC2)C3)c1,8.61
11,COCCN1CCO[C@@H]2CN(Cc3sccc3C)C[C@@H]2C1,-1.34
12,Cc1ccc(N2Cc3cnn(C)c3C(COCC3CC3)C2)nn1 (stereo not given),3.28
13,O=C(NCC1CCOCC1)[C@H]1C[C@@H]2CCN(c3nncs3)C[C@@H]2O1,1.73
14,Cc1ccc(CN2CCn3c(CN4CCN(C)CC4)cnc3C2C)s1 (stereo not given),8.39
15,O=C(N1CCOCC1)[C@@]12CCO[C@@H]1CCN(CC1CCCCC1)C2,3.59
16,O=C1CO[C@@H]2CN(Cc3cccs3)C[C@H]2N1CC1CC1,-2.32
17,Cc1cncc(C(=O)N2C[C@H]3CCC[C@@]3(COc3ccccn3)C2)c1,1.08
18,O=C(NC[C@H]1OC[C@@H](NC2CCNCC2)[C@@H]1O)C1CCCC1,-10.5
19,c1ccc(OCc2noc3c2CN(c2ncccn2)CC3)nc1,-3.25
20,CN(C)C(=O)COC[C@]12COC[C@H]1CN(CCc1ccccc1)C2,-1.69
21,O=C(NCc1ccccc1)C1=NOC2(CCNC2)C1 (stereo not given),0.213
22,Cc1ccc(C(=O)N2C[C@@H]3CC[C@H]2CN(S(=O)(=O)N(C)C)C3)c(O)c1,3.41
